Screening data as filed in PubChem BioAssay.
Sampled rows, rich in hits. Any-hit rate of the full collection: about 4.8%.
UPR CHOP act: activators of apoptotic arm of unfolded protein response (CHOP) | CHO-CHOP luciferase reporter, UPR activation, luminescence; percent of tunicamycin response over DMSO baseline | activation, % at 10 µM | 330,000 compounds, 0.34% hits | AID 449763;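 active means at 10 µM dose, activation of 40% or more, normalized to positive control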;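 further: 100% = tunicamycin at 10 µg/mL and 0% = DMSO alone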
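Assay system: CHO cells with stable CHOP pathway luciferase reporter; Buffer or medium: F12 plus 10% serum; Times: 16-18 h cell attachment, then 6 h compound exposure, 37 °C; Signal: luciferase luminescence; Read-out basis: percent activation relative to tunicamycin control; Control set: tunicamycin high control, DMSO low control.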
Beta apoptosis: blocks beta cell apoptosis; INS-1E cytokine-induced death, ATP luminescence, 48 h; percent of positive-control rescue, neutral wells zero; 300,000 compounds, 0.8% hits; AID 435005; protection from apoptosis, % (no concentration beside the values);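 active means Every replicate reaches about 75%, or at least half do and their mean reaches it too, limit read from the data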;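 further: 0% = cytokine-treated negative control wells and 100% = positive control rescue; higher means more ATP so stronger rescue from cytokine killing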
Mdm2 MdmX PPI: disrupts the human Mdm2-MdmX interaction | O15151+Q00987 | SaOS-2 split-luciferase Mdm2/MdmX complementation, luminescence | inhibition, % at 8 µM | 330,000 compounds, 3% hits | AID 485346;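 active means inhibition of at least 50% at 8 µM in the primary screen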
Target sequence (O15151 whole entry, looked up): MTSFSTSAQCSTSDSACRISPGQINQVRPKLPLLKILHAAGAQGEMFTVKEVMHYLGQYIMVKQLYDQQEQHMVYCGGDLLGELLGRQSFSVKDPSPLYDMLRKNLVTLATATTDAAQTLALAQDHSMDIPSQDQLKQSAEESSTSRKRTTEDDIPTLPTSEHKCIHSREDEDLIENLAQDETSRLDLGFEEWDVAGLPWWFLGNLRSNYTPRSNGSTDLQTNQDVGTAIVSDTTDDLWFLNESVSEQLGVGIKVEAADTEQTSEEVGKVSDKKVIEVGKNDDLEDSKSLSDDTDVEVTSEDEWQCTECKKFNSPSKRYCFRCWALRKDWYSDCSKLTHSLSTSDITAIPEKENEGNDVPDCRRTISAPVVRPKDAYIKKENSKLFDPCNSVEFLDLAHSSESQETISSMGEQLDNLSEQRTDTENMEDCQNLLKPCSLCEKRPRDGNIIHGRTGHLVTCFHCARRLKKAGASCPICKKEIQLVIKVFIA
Target sequence (Q00987 whole entry, looked up): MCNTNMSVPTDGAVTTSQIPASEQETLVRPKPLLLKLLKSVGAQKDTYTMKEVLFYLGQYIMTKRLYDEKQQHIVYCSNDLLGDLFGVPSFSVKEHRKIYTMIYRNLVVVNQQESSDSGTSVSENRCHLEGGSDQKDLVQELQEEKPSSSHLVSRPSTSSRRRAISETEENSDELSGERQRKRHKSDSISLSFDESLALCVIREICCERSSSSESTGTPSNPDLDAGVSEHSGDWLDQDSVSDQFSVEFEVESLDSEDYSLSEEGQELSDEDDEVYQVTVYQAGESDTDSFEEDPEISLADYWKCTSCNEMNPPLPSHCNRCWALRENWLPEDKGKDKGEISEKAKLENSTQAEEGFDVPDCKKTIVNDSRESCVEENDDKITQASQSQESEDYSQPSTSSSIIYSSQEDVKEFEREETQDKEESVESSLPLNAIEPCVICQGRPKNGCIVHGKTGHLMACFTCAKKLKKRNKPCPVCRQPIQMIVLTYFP
CSC inhib: blocks cancer stem cells; AID 2717; cancer stem cell-like cells viability, luminescence; inhibition, % at 7.5 µM; 300,000 compounds, 1.1% hits; in the data active means inhibition above about 75%; tested in HMLE shEcad cells
SKKanGAS inh: inhibitors of SKKanGAS S. pyogenes growth in kanamycin (SK-promoter or general growth effect); BacTiter-Glo, 6 h; inhibition, % at 7.5 µM; 300,000 compounds, 1.3% hits; AID 1662;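 active means mean replicate score, as percent of positive control median, at least 50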;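 further: strain carries kanamycin resistance gene driven by streptokinase promoter and grows in 40 µg/ml kanamycin; loss of luminescence reflects streptokinase promoter inhibition or plain growth inhibition; 0% = median of DMSO wells and 100% = positive control at its reference dose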
UPR XBP1 act: activators of adaptive arm of unfolded protein response (XBP1). CHO-XBP1 luciferase reporter, IRE1-XBP1 UPR activation, luminescence; percent of tunicamycin response, DMSO as zero. activation, % at 20 µM. 330,000 compounds, 0.33% hits. AID 463104;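 active means versus positive control, 20 µM dose yields 30% or more activation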;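 further: 100% = tunicamycin at 10 µg/mL and 0% = DMSO only wells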
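Assay system: IRE1-XBP1 luciferase reporter CHO line. Input: 1000 cells/well. Buffer or medium: F12 with 10% serum. Doses: 20 µM, 1% DMSO. Times: overnight seeding at 37 °C, 6 h compound treatment at 37 °C. Technique: Steady-Glo luciferase glow luminescence, 10 min after reagent addition.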
* marks the source's active call; other numbers are inactive results; ? = inconclusive; · = no result given.

SMILES	UPR CHOP act	Beta apoptosis	Mdm2 MdmX PPI	CSC inhib	SKKanGAS inh	UPR XBP1 act
Cc1nc2ccccc2nc1N/N=C/c1ccc(O)cc1	3	1	-36	5	1	6
COc1ccc(-c2nn(-c3ccccc3)cc2C(=O)Nc2nccs2)cc1	4	12	13	-7	-4	-2
Cc1ccc(C(C)C)c(OCc2ccc(C(=O)N/N=C/c3ccc(O)cc3O)cc2)c1	·	116*	·	101*	87*	·
CC(=O)c1cccc(N2C(=NC(=O)C3CCCCC3)SC3CS(=O)(=O)CC32)c1 (stereo not given)	0	1	-3	-12	-3	-4
COc1ccccc1NC(=O)Cc1nnc(SCC(=O)c2ccc(F)cc2)n1C	1	-5	-14	-13	-6	4
Clc1ccc(C2=Nn3c(nnc3-c3cccs3)SC2)cc1	1	-1	14	-7	-6	1
O=C(/C=C/c1ccccc1Cl)c1cccnc1	2	-2	13	18	9	3
COc1ccc(CNC(=O)C(=O)NCC2OCCCN2S(=O)(=O)c2cccs2)cc1 (stereo not given)	1	-1	1	-23	0	-6
CC(C)(C)C1=CC=C(C(C)(C)C)C(=O)C1=O	49*	-4	-1	?	10	3
N#C/C(=C\c1ccc(N2CCCCC2)c([N+](=O)[O-])c1)c1nn(-c2ccccc2)c(N)c1C#N	0	28	7	58	41	-1
O=C(Oc1ccc(-c2cnc3ccccc3n2)cc1)c1cccc([N+](=O)[O-])c1	3	-32	-171	-6	8	1
O=C(Nc1nc(-c2cc3ccccc3oc2=O)cs1)c1ccco1	-1	3	27	14	1	5
COc1ccc(OC)c(S(=O)(=O)Nc2ccc(O)c3ccccc23)c1	0	103*	20	20	37	1
O=C(Nc1ccc(C(F)(F)F)cc1)N1CCN(c2ccnc3cc(Cl)ccc23)CC1	5	11	14	89*	53*	-4
Cc1ccc(C)c(/C=C/C(=O)c2ccccc(=O)c2O)c1	·	49	·	92*	99*	·
COc1ccc(S(=O)(=O)N2CCC(C(=O)Oc3cccc(C)c3)CC2)cc1OC	1	-5	25	0	-1	-4
Nc1n[nH]c(C2CC2)c1N=Nc1ccc(Cl)c(Cl)c1	6	-11	12	41	82*	1
Cc1nn(-c2ccccc2)c(Cl)c1/C=N/NC(=O)c1ccc(NS(=O)(=O)c2cccs2)cc1	5	2	-6	9	72*	6
Cc1ccc(O)c(C(=O)CC(=O)c2ccccc2Cl)c1	6	19	5	6	81*	3
O=C(NCc1ccco1)c1cc(-c2ccc3c(c2)OCO3)on1	1	3	-49	82*	-1	-2
O=C(Nc1cccc(-c2csc(Nc3cccc(C(F)(F)F)c3)n2)c1)c1ccccc1	0	16	43	130*	93*	2
Cc1sc2nc(C3CC3)nc(SCC(=O)N3CCc4ccccc4C3)c2c1C	-2	-10	-2	21	25	-4
COc1ccc(-c2nc(NC(C)=O)sc2-c2ccc(OC)cc2)cc1	1	-10	19	-3	67*	0
c1ccc(CNCCC(Cc2ccccc2)c2ccco2)cc1 (stereo not given)	-1	-11	19	31	1	-1
CC1(c2ccc(O)cc2)NC(=O)N(c2ccccc2)N1 (stereo not given)	-1	-3	15	109*	0	1
SMILES	UPR CHOP act	Beta apoptosis	Mdm2 MdmX PPI	CSC inhib	SKKanGAS inh	UPR XBP1 act
CCOC(=O)/C(=C\c1ccc(OC(F)F)cc1)C1=Nn2c(nnc2-c2ccc(Cl)cc2)SC1	·	131*	·	100*	-20	·
COc1ccc(NC(=O)CSc2nc3nc(-c4cccs4)cc(C(F)(F)F)c3c(=O)[nH]2)c(OC)c1	0	-3	1	14	54*	1
O=C(Nc1ccc(Nc2ccccc2)cc1)C(Cl)Cl	0	7	19	6	1	-1
Oc1ccc(C[C@H]2CNCCN2CC2(c3ccccc3)CC2)cc1	-1	-3	29	22	3	-2
Cc1cc(N2CCCCC2)n2ncc(-c3ccccc3)c2n1	-7	-1	40	23	4	-4
Cc1ccc(C(=O)N/N=C\c2ccc(-c3ccc(Cl)c(Cl)c3)o2)cn1	1	8	24	76*	0	-4
Cc1ccc(-n2c3nc(=O)[nH]c(=O)c-3cc3cc([N+](=O)[O-])ccc32)cc1C	-1	14	40	84*	-7	12
O=C1C(Nc2ccccc2)=C(NS(=O)(=O)c2ccccc2)C(=O)c2ccccc21	2	2	-14	19	20	-2
Cc1ccccc1-c1noc(-c2ccc(O)cc2)n1	3	25	-132	96*	12	2
O=C(CSc1nc2ccccc2o1)Nc1ccccc1N1CCCCCC1	-1	-4	-1	38	59*	-2
N#CC1=C(N)Oc2cc(N)ccc2C1c1cccc(Br)c1 (stereo not given)	-3	3	42	82*	5	10
O=C(CCNC(=O)C1CCN(S(=O)(=O)c2ccc(F)cc2)CC1)NCc1ccccc1Cl	0	-2	-14	6	-1	-3
CC(C)(C)C1CCc2c(sc(NC(=O)CSc3ncn[nH]3)c2C#N)C1 (stereo not given)	0	16	32	93*	-2	-2
O=C(O)CCn1cc(/C=C/C(=O)c2ccc(Cl)cc2)c(-c2ccc(Br)cc2)n1	·	-8	·	106*	·	·
O=C(CSc1nc(C(F)(F)F)cc(=O)[nH]1)Nc1nccs1	0	-7	20	-19	8	2
CN(C(=O)COC(=O)c1ccc2ccccc2n1)C1CCCCC1	-1	-1	27	-16	·	1
CCCCCCCNC1=CC(=O)CC(c2ccccc2)C1 (stereo not given)	0	91*	42	45	-7	0
O=C(NNc1c2ccccc2nc2ccccc12)c1ccccc1O	2	12	37	?	43	3
O=C(NNC(=O)c1cc2cc(Br)ccc2oc1=O)c1ccc(O)cc1O	-1	5	16	77*	9	0
CCCc1nc(SCc2ccccn2)c2c(=O)n(C)c(=O)n(C)c2n1	3	11	1	107*	-10	-2
CCCCN(C)CCNC(=O)c1cc2c(-c3ccccc3F)nn(C)c2s1	-2	97*	30	12	5	0
CCOC(=O)c1c(NC(=O)C(=O)N/N=C/c2ccccc2O)sc2c1CCCCC2	-1	37	15	83*	9	0
CC1CCCC(NC(=O)COC(=O)/C=C/c2ccco2)C1C (stereo not given)	2	0	-7	-16	·	-1
